RGS4 act: RGS4 potentiation or activation | hit rate 0.92% among 310,000 | AID 463111 | B-score at 10 µM | HEK293 M3R/inducible RGS4, carbachol calcium flux Fluo4; hits give low values;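 active = B-score of the integrated calcium signal more than 4 SD below the library mean, with starting fluorescence not abnormally high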;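 note: negative B-score means reduced calcium response which marks RGS4 activation or potentiation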
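Also added: carbachol at ECmax as muscarinic agonist stimulus; Assay system: HEK293 cells with stable M3R and inducible RGS4; Timing: overnight RGS4 induction, 30 min dye load 37 °C, 20 min compound RT; Measured by: Fluo4-AM (2 µM) calcium-flux fluorescence, kinetic read.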
MrgX1 antag: blocks BAM8-22 activation of human MrgX1 receptor; Q96LB2; MRGX1-HEK293 calcium flux, Fluo-4, BAM8-22 antagonism; hits give low values; B-score at 10 µM; hit rate 1.3% among 310,000;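 active = calcium-response B-score plate-corrected more than 3 library SD below zero, starting fluorescence within 5 deviations, no agonist response on first addition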;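 note: peak minus trough fluorescence over baseline after final BAM8-22 challenge near maximal dose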
Target sequence (Q96LB2 whole entry, looked up): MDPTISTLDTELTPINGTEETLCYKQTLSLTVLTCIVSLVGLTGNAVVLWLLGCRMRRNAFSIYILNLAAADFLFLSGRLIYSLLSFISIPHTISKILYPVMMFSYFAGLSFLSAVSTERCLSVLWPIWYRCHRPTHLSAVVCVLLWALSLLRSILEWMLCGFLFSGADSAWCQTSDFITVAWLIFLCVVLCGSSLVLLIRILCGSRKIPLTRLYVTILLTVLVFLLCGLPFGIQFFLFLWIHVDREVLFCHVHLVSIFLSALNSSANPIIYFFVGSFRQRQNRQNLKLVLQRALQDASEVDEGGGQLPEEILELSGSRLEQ
RGS4 block: human RGS4 inhibition; P49798; HEK293 M3R/RGS4 inducible, Fluo-4 calcium flux; hits give high values; triggered by carbachol at its EC20; B-score at 10 µM; hit rate 0.45% among 310,000;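 active = B-score, a plate-corrected calcium signal, over three deviations above library mean, with baseline fluorescence within five deviations of library mean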;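 note: RGS4 expression induced by doxycycline in cells with stable M3 receptor; B-score is computed from the integrated fluorescence ratio over baseline after carbachol; higher B-score means a larger calcium signal and so more RGS4 inhibition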
Target sequence (P49798 whole entry, looked up): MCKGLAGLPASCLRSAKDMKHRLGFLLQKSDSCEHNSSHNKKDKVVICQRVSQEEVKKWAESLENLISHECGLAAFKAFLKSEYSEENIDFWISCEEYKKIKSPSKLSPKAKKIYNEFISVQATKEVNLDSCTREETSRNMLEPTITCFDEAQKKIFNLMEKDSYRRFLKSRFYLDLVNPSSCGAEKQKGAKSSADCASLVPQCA
MrgX1 agonist: agonists of human MrgX1 receptor. Q96LB2. MrgX1-HEK293 cells, Fluo-4 calcium fluorescence, agonist mode; hits give high values. B-score at 10 µM. hit rate 0.44% among 310,000;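 active = calcium response B-score plate-corrected fluorescence ratio at least 3 library SD, with starting fluorescence B-score inside 5 SD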
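System: HEK293 cells stably expressing human MrgX1 receptor; Dosing: test compound in the initial addition of three; Schedule: overnight plating, then 30 min 37 °C plus 30 min room-temperature dye loading; Detection: kinetic calcium dye fluorescence, Fluo-4 NW; Controls: per-plate positive and negative controls for Z′ factor.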
MrgX1 PAM: human MrgX1 positive allosteric modulation, primary screen; MrgX1-HEK293, Fluo-4 calcium flux, FDSS; hits give high values; AID 588675; hit rate 0.63% among 310,000; B-score at 10 µM; Q96LB2;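 active = plate-corrected calcium response at least 3 library SD above typical, normal starting fluorescence, not activating the receptor alone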;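 note: compound read alongside a low EC10 to EC30 dose of BAM8-22 agonist; peak minus trough fluorescence over baseline measured at the second addition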
MrgX1 ant reconf: human MrgX1 receptor antagonism, re-confirmation screen; MrgX1-HEK293, BAM8-22 calcium flux, Fluo-4; hits give low values; remaining BAM8-22 calcium response % of control (hits give low values), % at 10 µM; AID 602420; shares compounds with MrgX1 antag; hit rate 19% among 2,300;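 active = remaining agonist calcium response no higher than 100% minus 3 SD of agonist-only control wells, with starting fluorescence near control levels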;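 note: agonist BAM8-22 given at a near maximal EC90 to ECmax level; peak minus minimum fluorescence divided by baseline after agonist addition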
HEK293 Ca flux: counter-screen for MrgX1 antagonists: effect in parental HEK293 cells; shares compounds with MrgX1 antag; Fluo-4 calcium fluorescence, FDSS; fluorescence ratio F(max-min)/F0 at 10 µM; hit rate 2% among 4,000; AID 624111;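 active = duplicate-averaged calcium fluorescence ratio at least three times the standard deviation of buffer wells, a nonspecific response in parental cells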
HEK293 Ca counter: MrgX1 allosteric activator counter-screen hit in parental HEK293 cells | fluorescence ratio F(max-min)/F0 at 10 µM | parental HEK293 calcium flux, Fluo-4 fluorescence ratio; hits give high values | shares compounds with MrgX1 antag | hit rate 0.4% among 4,000;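 active = calcium fluorescence ratio, averaged over duplicates, at least 3 SD of the buffer-well ratio, meaning a nonspecific response in receptor-free cells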;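 note: untransfected parental HEK293 lacking MrgX1 used as counterscreen for MrgX1 allosteric activators; fluorescence change taken during the second addition on a kinetic imager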
HEK293 Ca cntr2: activity in parental HEK293 cells lacking MrgX1 receptor | shares compounds with MrgX1 antag | fluorescence ratio F(max-min)/F0 at 10 µM | Fluo-4 calcium fluorescence (FDSS); hits give high values | hit rate 8.7% among 4,000;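 active = calcium fluorescence ratio at least three times the spread of buffer wells, meaning a non-specific response in parental cells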
* = called active by the depositor; i = inactive; . = not tested or not shown. Rows were chosen to be rich in hits. Some 3.5% of all compounds tested hit in one or more screens of this group.

SMILES	RGS4 act	MrgX1 antag	RGS4 block	MrgX1 agonist	MrgX1 PAM	MrgX1 ant reconf	HEK293 Ca flux	HEK293 Ca counter	HEK293 Ca cntr2
Cc1ccc(NC2=NCC(=O)N2CCc2ccccc2)cc1C	i	i	i	i	i	.	.	.	.
COc1ccc(Nc2nc(N)nc(CSc3nnc(N)s3)n2)cc1	i	i	i	i	i	.	.	.	.
CC(C)(C)n1nnnc1C(c1cc2cc3c(cc2[nH]c1=O)OCO3)N1CCN(c2ccccc2)CC1 (stereo not given)	i	-6.96*	i	i	i	i	i	i	i
Cc1occc1C(=O)Nc1sc2c(c1C(N)=O)CCCCC2	i	-6.48*	i	i	i	i	i	i	i
COc1ccc(OC)c(S(=O)(=O)Nc2ccc(CC(=O)O)cc2)c1	i	-9.17*	i	i	i	i	i	i	i
Cc1cc(C(C#N)c2ccccc2F)n2ncnc2n1 (stereo not given)	i	i	i	i	i	.	.	.	.
Cc1ccc(C(=O)/C=C/N(C)C)o1	i	i	i	i	i	.	.	.	.
Cc1cccc([C@@H]2[C@@H]3C(=O)N(Cc4ccccc4)C(=O)[C@@H]3[C@]3(CC(C)C)C(=O)N(c4cccc(F)c4)C(=O)N23)c1	i	i	i	i	i	.	.	.	.
COc1ccc(SCCc2nnc(-c3ccccc3)o2)cc1	i	-7.8*	i	i	i	i	i	i	i
CC1(C)CC2CC(C)(CN2CC(=O)C(C#N)c2ccccc2)C1 (stereo not given)	i	-8.69*	i	i	i	i	i	i	i
Cc1cccc(CSC(=N)N)c1	i	i	i	i	i	.	.	.	.
CCN1CCN(c2ccc(S(=O)(=O)N3CCOCC3)cc2NC(=O)COc2ccc(F)cc2Cl)CC1	i	i	i	i	i	.	.	.	.
COc1ccccc1NC(=O)c1ccc(-n2cncn2)nc1	i	-5.24*	i	i	i	77.7%*	i	i	i
O=C(NC1=NCCS1)c1ccc(Cl)c(S(=O)(=O)N2CCc3ccccc32)c1	i	i	i	i	i	.	.	.	.
COc1cccc(-c2nnc(SCC(=O)Nc3ccc4c(c3)OCCO4)n2Cc2ccco2)c1	i	-6.39*	i	i	i	i	i	i	i
CCC(CC)c1nn2c(N)c(/C=C3\C=Nc4ccccc43)c(=O)nc2s1	i	i	i	i	i	.	.	.	.
Cc1ccc(N(C(=O)Cn2nnc3ccccc32)C(C(=O)NCc2ccco2)c2ccc(C)o2)cc1 (stereo not given)	i	.	i	.	.	.	.	.	.
CN(C)CCNC(=S)Nc1ccccc1Cl	i	i	i	i	i	.	.	.	.
Cc1[nH]n(-c2ccccc2)c(=O)c1/C=N/NC(=O)C(C)C	i	i	i	i	i	.	.	.	.
CCC(C)n1nnc2c(=O)oc3ccccc3c21 (stereo not given)	i	-6.47*	i	i	i	i	i	i	i
Cc1cc(C)cc(N(CC(=O)N2CCc3ccccc32)S(=O)(=O)c2c(C)noc2C)c1	i	-7.25*	i	i	i	i	i	i	i
Cc1ccccc1Cn1ccc(=NCc2ccccc2)cc1	i	i	i	i	i	.	.	.	.
Cn1cnc(S(=O)(=O)NC2CCN(Cc3c(F)cccc3Cl)CC2)c1	i	i	i	i	i	.	.	.	.
Cc1ccc(NS(=O)(=O)c2ccc(C(=O)NCc3ccncc3)cc2)cc1	i	-4.62*	i	i	i	78.6%*	i	i	i
COC(=O)c1c(NC(=O)COC(=O)c2ccc(Cl)cc2[N+](=O)[O-])sc2c1CCCCC2	i	i	i	i	i	.	.	.	.
SMILES	RGS4 act	MrgX1 antag	RGS4 block	MrgX1 agonist	MrgX1 PAM	MrgX1 ant reconf	HEK293 Ca flux	HEK293 Ca counter	HEK293 Ca cntr2
CC1(C)CC(CC(=O)O)(c2ccc(F)cc2)CCO1 (stereo not given)	i	-6*	i	i	i	i	i	i	i
COc1ccccc1/C=C/c1onc(C)c1S(=O)(=O)N1CCC(C(=O)NC(C)C)CC1	i	-5.48*	i	i	i	i	i	i	i
O=C(Nc1cccc2ncccc12)c1ccco1	i	i	i	i	i	.	.	.	.
Cc1ccc(CCNC(=O)C23CN(Cc4ccccc4)CC2C(c2cccc([N+](=O)[O-])c2)=NO3)cc1 (stereo not given)	i	i	i	i	i	.	.	.	.
CC1CCCC(NC(=O)c2cccc(S(=O)(=O)N3CCN(c4ccccc4)CC3)c2)C1C (stereo not given)	i	-9.24*	i	i	i	i	i	i	i
CCN(CC(=O)Nc1c(F)cccc1F)C(=O)C1CCN(c2ncnc3sc(C)c(C)c23)CC1	i	-8.2*	i	i	i	i	i	i	i
Cc1cccc(COc2ccccc2C(=O)OCC(=O)N(C)c2c(N)n(Cc3ccccc3)c(=O)[nH]c2=O)c1	i	i	i	i	i	.	.	.	.
COc1ccccc1NC(=O)CSc1nc(N)c(C#N)cc1C#N	i	i	i	i	i	.	.	.	.
CC(C)CCn1c(N2CCc3ccccc3C2)nc2c1c(=O)[nH]c(=O)n2C	i	-5.03*	i	i	i	i	i	i	i
Cc1ccc(C2(c3noc(CN(C)Cc4cnn(C)c4)n3)CCCC2)cc1	i	i	i	i	i	.	.	.	.
CCCN1C2CCCC1CC(NC(=S)Nc1cc(C)cc(C)c1)C2 (stereo not given)	i	-5.98*	i	i	i	i	i	i	i
Cc1ccc(C)c(NC(=O)CN(C)C(=O)c2cccc(S(=O)(=O)N3CCN(Cc4ccccc4)CC3)c2)c1	i	i	i	i	i	.	.	.	.
CS(=O)(=O)N(Cc1ccc(Cl)cc1)c1ccc(C(=O)NCCC2=CCCCC2)cc1	i	-5.44*	i	i	i	i	i	i	i
CCn1c(SCC(=O)N(C(C)C)C(C)C)nnc1-c1cc2ccccc2cc1O	i	-6.18*	i	i	i	i	i	i	i
Cc1ccccc1NC(=O)C1C2/C=C\CCCCC21 (stereo not given)	i	-4.53*	i	i	i	i	i	i	i
CC(=O)CC1(O)C(=O)Nc2ccccc21 (stereo not given)	i	i	i	i	i	.	.	.	.
